RGS4 pot – RGS4 potentiators or activators, primary screen, cell-based, HEK293 M3R inducible RGS4, calcium flux | B-score at 10 µM | 310,000 tested, 0.92% active | carbachol calcium flux Fluo4; hits give low values;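 active = B-score of the integrated calcium signal more than 4 SD below the library mean, with starting fluorescence not abnormally high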;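 note: negative B-score means reduced calcium response which marks RGS4 activation or potentiation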
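Detection: kinetic calcium fluorescence imaging with Fluo4-AM dye, 2 µM / Material: HEK293 cells with stable M3R and inducible RGS4 / Schedule: recording 10 s baseline at 1 Hz, 100 s post-agonist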
MrgX1 antag – antagonists of human MrgX1 receptor, primary screen, HEK293 cells, Fluo-4 calcium flux | AID 588676, 2011 | Mas-related G-protein coupled receptor member X1 (Homo sapiens), Q96LB2 | BAM8-22 antagonism; hits give low values | 310,000 tested, 1.3% active | B-score at 10 µM;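 active = calcium-response B-score plate-corrected more than 3 library SD below zero, starting fluorescence within 5 deviations, no agonist response on first addition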;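 note: peak minus trough fluorescence over baseline after final BAM8-22 challenge near maximal dose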
Target sequence (Q96LB2 whole entry, looked up): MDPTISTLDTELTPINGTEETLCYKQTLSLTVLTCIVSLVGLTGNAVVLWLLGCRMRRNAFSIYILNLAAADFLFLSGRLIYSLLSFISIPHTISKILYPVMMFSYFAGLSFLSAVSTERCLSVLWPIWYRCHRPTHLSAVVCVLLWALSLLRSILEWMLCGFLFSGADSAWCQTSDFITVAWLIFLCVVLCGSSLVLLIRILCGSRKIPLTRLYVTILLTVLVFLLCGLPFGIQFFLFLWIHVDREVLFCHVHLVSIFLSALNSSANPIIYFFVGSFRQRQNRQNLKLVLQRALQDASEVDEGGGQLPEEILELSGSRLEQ
RGS4 block – RGS4 inhibitors, primary screen, cell-based, HEK293 M3R inducible RGS4, calcium flux; Regulator of G-protein signaling 4 (Homo sapiens), P49798; Fluo-4 calcium flux; hits give high values; triggered by carbachol at its EC20; B-score at 10 µM; 310,000 tested, 0.45% active; AID 463165, 2010;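 active = B-score, a plate-corrected calcium signal, over three deviations above library mean, with baseline fluorescence within five deviations of library mean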;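 note: RGS4 expression induced by doxycycline in cells with stable M3 receptor; B-score is computed from the integrated fluorescence ratio over baseline after carbachol; higher B-score means a larger calcium signal and so more RGS4 inhibition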
Target sequence (P49798 whole entry, looked up): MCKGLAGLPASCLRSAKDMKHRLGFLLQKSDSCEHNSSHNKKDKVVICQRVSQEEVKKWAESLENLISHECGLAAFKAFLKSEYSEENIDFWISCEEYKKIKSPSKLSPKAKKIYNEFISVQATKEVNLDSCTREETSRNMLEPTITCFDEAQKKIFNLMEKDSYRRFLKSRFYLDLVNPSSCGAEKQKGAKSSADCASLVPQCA
MrgX1 allo act – positive allosteric modulators of MrgX1, primary screen, HEK293 cells, Fluo-4 calcium flux. Mas-related G-protein coupled receptor member X1 (Homo sapiens), Q96LB2. FDSS; hits give high values. B-score at 10 µM. 310,000 tested, 0.63% active. AID 588675, 2011;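 active = plate-corrected calcium response at least 3 library SD above typical, normal starting fluorescence, not activating the receptor alone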;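 note: compound read alongside a low EC10 to EC30 dose of BAM8-22 agonist; peak minus trough fluorescence over baseline measured at the second addition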
MrgX1 agonist – agonists of human MrgX1 receptor, primary screen, HEK293 cells, Fluo-4 calcium flux; Mas-related G-protein coupled receptor member X1 (Homo sapiens), Q96LB2; Fluo-4 calcium fluorescence, agonist mode; hits give high values; B-score at 10 µM; 310,000 tested, 0.44% active; AID 588627, 2011;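 active = calcium response B-score plate-corrected fluorescence ratio at least 3 library SD, with starting fluorescence B-score inside 5 SD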
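Test system: Stable human MrgX1 HEK293 cell line | Schedule: Overnight plating before 1 h dye loading | Read-out basis: Baseline-normalised fluorescence change ratio, B-scored | Detection: Kinetic calcium dye fluorescence, Fluo-4 NW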
MrgX1 ant reconf – MrgX1 receptor antagonists, duplicate retest, confirmation, HEK293 cells, Fluo-4 calcium flux; shares compounds with MrgX1 antag; BAM8-22 calcium flux; hits give low values; remaining BAM8-22 calcium response % of control (hits give low values), % at 10 µM; 2,300 tested, 19% active; AID 602420, 2012;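 active = remaining agonist calcium response no higher than 100% minus 3 SD of agonist-only control wells, with starting fluorescence near control levels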;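 note: agonist BAM8-22 given at a near maximal EC90 to ECmax level; peak minus minimum fluorescence divided by baseline after agonist addition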
HEK293 Ca flux – nonspecific calcium signal in parental HEK293, confirmation, counter-screen for MrgX1 antagonist project, parental HEK293 cells, Fluo-4 calcium flux. shares compounds with MrgX1 antag. fluorescence ratio F(max-min)/F0 at 10 µM. 4,000 tested, 2% active. Fluo-4 calcium fluorescence, FDSS;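 active = duplicate-averaged calcium fluorescence ratio at least three times the standard deviation of buffer wells, a nonspecific response in parental cells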
HEK293 Ca counter – calcium response in parental HEK293 cells, primary screen, counter-screen for MrgX1 allosteric activator project, cell-based, Fluo-4 calcium flux, duplicate; fluorescence ratio F(max-min)/F0 at 10 µM; shares compounds with MrgX1 antag; 4,000 tested, 0.4% active; Fluo-4 fluorescence ratio; hits give high values;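 active = calcium fluorescence ratio, averaged over duplicates, at least 3 SD of the buffer-well ratio, meaning a nonspecific response in receptor-free cells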;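 note: untransfected parental HEK293 lacking MrgX1 used as counterscreen for MrgX1 allosteric activators; fluorescence change taken during the second addition on a kinetic imager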
HEK293 Ca cntr2 – calcium response in parental HEK293 cells, primary screen, counter-screen for MrgX1 agonist project, cell-based, Fluo-4 calcium flux, duplicate, agonist mode; shares compounds with MrgX1 antag; Fluo-4 calcium fluorescence (FDSS); hits give high values; fluorescence ratio F(max-min)/F0 at 10 µM; 4,000 tested, 8.7% active; AID 624115, 2012;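 active = calcium fluorescence ratio at least three times the spread of buffer wells, meaning a non-specific response in parental cells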
Hits are given with their value; – = inactive; · = no result shown. Only some compounds are listed: those with a hit (about 3.5% of all), similar ones and a draw of the others.

SMILES | RGS4 pot | MrgX1 antag | RGS4 block | MrgX1 allo act | MrgX1 agonist | MrgX1 ant reconf | HEK293 Ca flux | HEK293 Ca counter | HEK293 Ca cntr2
CSc1cccc(NC(=O)C2CCCN(S(=O)(=O)c3ccc(F)cc3)C2)c1 (configuration not stated) | – | -6.49 | – | – | – | 67.1% | – | – | –
COc1cc(CN2CCC(n3nccc3NC(=O)c3ccccc3OC)CC2)ccc1F | – | – | – | – | – | · | · | · | ·
Cc1ccc(S(=O)(=O)/N=C2\CN(C)C(=O)N2C)cc1 | – | – | – | – | – | · | · | · | ·
CCOc1ccc2ccccc2c1CNCCc1ccc(S(N)(=O)=O)cc1 | – | -4.78 | – | – | – | 54.5% | – | – | –
S=c1nc(-c2ccccc2Br)[nH][nH]1 | – | -6.1 | – | – | – | – | – | – | –
CCN1C(=O)c2cccc3c(S(=O)(=O)Nc4ccccc4)ccc1c23 | – | -6.9 | – | – | – | – | – | – | –
Cc1c(C)c2c(OCC(=O)Nc3ccc(CCO)cc3)cc3c(c2oc1=O)CCC(C)(C)O3 | – | -6.2 | – | – | – | – | – | – | –
Cc1ccc(S(=O)(=O)N2CCCC2C(=O)NC2CCCCC2)cc1 (configuration not stated) | – | -14 | – | – | – | – | – | – | –
O=C1NC(c2cccs2)C(C(=O)c2ccccc2)C(O)(C(F)(F)F)N1 (configuration not stated) | – | – | – | – | – | · | · | · | ·
CCOc1ccc(-n2ccnc(SCC(=O)NCCc3ccccc3)c2=O)cc1 | – | – | – | – | – | · | · | · | ·
CSC1=NCCN1C(=O)c1ccc(Br)o1 | – | -5.4 | – | – | – | – | – | – | –
Cc1ccc(OCC(=O)NNC(=O)CCc2ccccc2)c(Br)c1 | – | – | – | – | – | · | · | · | ·
CC(NC(=O)CSc1nnc(-c2cccnc2)n1N)c1ccccc1 (configuration not stated) | – | -4.56 | – | – | – | – | – | – | –
O=C(CSc1nnc(NC(=O)C2CC2)s1)Nc1ccccc1C(F)(F)F | – | – | – | – | – | · | · | · | ·
COC(=O)c1ccc(CSc2nc(C)nc3sc(C)c(C)c23)o1 | – | -7.36 | – | – | – | – | – | – | –
Cc1nc2n(n1)C(c1ccccc1)C1=C(CC(c3ccco3)CC1=O)N2 (configuration not stated) | – | -7.91 | – | – | – | – | – | – | –
COc1ccc(CCN(C)C(=O)c2cc(-c3ccccc3)nc3ccc(C)cc23)cc1OC | – | – | – | – | – | · | · | · | ·
Cn1c(CNc2ccccc2)nc2ccccc21 | – | -6.93 | – | – | – | 84.9% | – | – | –
Cc1cccc(C)c1NC(=O)NN=C1CCCCC1 | – | – | – | – | – | · | · | · | ·
Cc1cc(Nc2ccccc2)n(-c2ccc(C(=O)O)cc2)n1 | – | -4.53 | – | – | – | – | – | – | –
Cc1cc(C)c(C(=O)OCC(=O)Nc2cccc(S(=O)(=O)N3CCCCC3)c2)c(C)c1 | – | -11 | – | – | – | – | – | – | –
Nc1nnc(SCc2cc3c(cc2Cl)OCO3)s1 | – | -6.3 | – | – | – | – | – | – | –
CC(=O)Nc1ccc(NS(=O)(=O)C(F)(F)F)cc1 | – | -8.7 | – | – | – | – | – | – | –
Cc1noc(C)c1C(=O)Nc1nc2ccc(S(C)(=O)=O)cc2s1 | – | -7.5 | – | – | – | – | – | – | –
Cc1cc(C)c(S(=O)(=O)N2CCCc3ccccc32)c(C)c1 | – | -7.1 | – | – | – | – | – | – | 52
SMILES | RGS4 pot | MrgX1 antag | RGS4 block | MrgX1 allo act | MrgX1 agonist | MrgX1 ant reconf | HEK293 Ca flux | HEK293 Ca counter | HEK293 Ca cntr2
Cc1ccc(NC(=O)Nc2ccc(F)c(Cl)c2)cc1 | – | -6.84 | – | – | – | 61.8% | – | – | –
CC(C)CC(=O)Nc1c2c(nn1-c1ccc(F)cc1)CSC2 | – | -7.66 | – | – | – | – | – | – | –
COc1ccc(N(C(=O)c2ccccc2)S(=O)(=O)c2cccs2)cc1 | – | – | – | – | – | · | · | · | ·
COC(=O)CCC(=O)NNC(=O)c1ccc([N+](=O)[O-])cc1 | – | – | – | – | – | · | · | · | ·
COc1ccc(OCC(=O)Nc2ccc(C(=O)Nc3ccccc3C(=O)O)cc2)cc1 | – | – | – | – | – | · | · | · | ·
Cc1cc(SCC(=O)c2ccc3c(c2)OCO3)nc2ccccc12 | – | – | – | – | – | · | · | · | ·
O=C(Nc1ccccc1)c1ccc[nH]1 | – | – | – | – | – | · | · | · | ·
CCOC(=O)c1cc2occc2n1CC(=O)N1CCOCC1 | – | – | – | – | – | · | · | · | ·
CN(C)S(=O)(=O)c1cccc(COc2ccccc2C(=O)Nc2ccccc2)c1 | – | – | – | – | – | · | · | · | ·
c1cn2c(NC3CCCCC3)c(-c3ccc(SC4CCCCC4)cc3)nc2cn1 | – | – | – | – | – | · | · | · | ·
CCOC(=O)CNc1c(N2CCN(c3ccccn3)CC2)c(=O)c1=O | – | -6.5 | – | – | – | – | – | – | –
COC(=O)c1ccc(C(=O)OC)c(=O)[nH]1 | – | – | – | – | – | · | · | · | ·
COc1ccc(CCNC(=O)C2CCC(C(C)(C)C)CC2)cc1OC (configuration not stated) | – | – | – | – | – | · | · | · | ·
COc1ccc(S(=O)(=O)N2CCC(C(=O)NCCN3CCOCC3)CC2)cc1 | – | – | – | – | – | · | · | · | ·
Cc1nc(-c2ccc(S(=O)(=O)N3CCN(C4c5ccccc5-c5ccccc54)CC3)s2)cs1 | – | -5.3 | – | – | – | – | – | – | –

High-throughput results deposited in PubChem by Johns Hopkins Ion Channel Center.
